Results on four compounds are retold here after ChEMBL document CHEMBL1158458, “Virtual screening approach for the identification of new Rac1 inhibitors” (J Med Chem, 2009).

The source made the active and inactive calls. The calls are words filed in the database; no cut-off is given here. Some results are limits rather than exact numbers.

Experiment [1] addresses Ras-related C3 botulinum toxin substrate 1 (Mus musculus) (UniProt P63001). As to the kind of experiment: Inhibition of PDGF-BB-stimulated Rac1-mediated cellular events in mouse 3T3 cells assessed as induction of membrane lamillipodia at 25 uM after 48 hrs by fluorescent microscopy. Particulars: NIH3T3. Format: cell-based. The procedure, abridged:
(§1)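 Serum-starved 3T3 cells were treated with compound at 25 μM and stimulated with PDGF-BB. Lamellipodia and membrane ruffle formation at the cell edges were then scored, together with cytoskeletal rearrangement.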

Experiment [2] has the same target. Nature of the experiment: Inhibition of PDGF-BB-stimulated Rac1-mediated cellular events in mouse 3T3 cells assessed as induction of membrane ruffling formation at 25 uM after 48 hrs by fluorescent microscopy. Format: cell-based. To be noted: NIH3T3. The procedure, abridged: as §1
The target of experiment [3] is Cell division control protein 42 homolog (Homo sapiens) (UniProt P60953). Nature of the experiment: Inhibition of Cdc42.
Chain of Cell division control protein 42 homolog (Homo sapiens) (P60953 whole entry, looked up): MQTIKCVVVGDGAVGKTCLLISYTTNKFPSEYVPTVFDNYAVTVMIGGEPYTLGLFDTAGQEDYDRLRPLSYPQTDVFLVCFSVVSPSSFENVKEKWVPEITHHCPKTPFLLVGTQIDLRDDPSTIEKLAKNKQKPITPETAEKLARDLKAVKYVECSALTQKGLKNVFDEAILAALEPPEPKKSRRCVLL
In experiment [4] the target is Transforming protein RhoA (Homo sapiens) (UniProt P61586). As to the kind of experiment: Inhibition of PDGF-BB-stimulated RhoA activity in human aortic smooth muscle cells assessed as reduction in ratio of RhoAGTP/RhoA levels at 25 uM after 4 hrs by pull-down assay. An outline of the steps: (§2)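 Cultured human aortic SMCs exposed to compound at 25 μM for 4 h, then stimulated with PDGF-BB (final 10 ng/mL) for 2 min. Active GTPase (Cdc42-GTP for line 2, RhoA-GTP for line 3) isolated by pull-down and expressed as the GTP-bound/total protein ratio. The Rac1 pull-down was run under the same conditions.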
Chain of Transforming protein RhoA (Homo sapiens) (P61586 whole entry): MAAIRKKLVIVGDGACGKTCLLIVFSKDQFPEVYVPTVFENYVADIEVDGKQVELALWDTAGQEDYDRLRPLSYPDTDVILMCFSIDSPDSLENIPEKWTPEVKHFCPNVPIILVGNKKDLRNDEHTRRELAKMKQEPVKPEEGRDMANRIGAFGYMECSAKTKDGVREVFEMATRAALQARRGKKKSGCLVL

Experiment [5] addresses Cell division control protein 42 homolog (Homo sapiens) (UniProt P60953). Nature of the experiment: Inhibition of PDGF-BB-stimulated Cdc42 activity in human aortic smooth muscle cells assessed as reduction in ratio of Cdc42GTP/Cdc42 levels at 25 uM after 4 hrs by pull-down assay. The procedure, abridged:
as §2

The target in experiment [6] is Ras-related C3 botulinum toxin substrate 1 (Homo sapiens, UniProt P63000). As to the kind of experiment: Inhibition of PDGF-BB-stimulated Rac1 activity in human aortic smooth muscle cells assessed as reduction of Rac1GTP level after 4 hrs by G-LISA.

On to `COc1ccc(NC(=O)c2n[nH]c3ccccc23)cc1S(=O)(=O)N1CCCCC1`, for which the result in experiment [1], in experiment [2] and in experiment [3] was Active. The outcome in experiment [4] was inactive. For the same compound, the Percent reduction in Cdc42-GTP/total Cdc42 ratio in experiment [5] was less than 25%.

As for `CC(OC(=O)c1ccc2ccccc2c1O)C(=O)Nc1ccc(N2CCOCC2)cc1` (stereo not given), the result in experiment [3] was Active. The outcome in experiment [4] was inactive. Moreover, in experiment [5], the Percent reduction in Cdc42-GTP/total Cdc42 ratio was less than 25%.

On to `O=C(CNc1ccc(F)c([N+](=O)[O-])c1)Nc1ccc(N2CCOCC2)cc1`, for which the outcome in experiment [3] was Active. Moreover, the outcome in experiment [4] was inactive. In addition, the Percent reduction in Cdc42-GTP/total Cdc42 ratio in experiment [5] is less than 25%.

With `COc1cc2c(C#N)c(N3CCN(c4ccccc4OC)CC3)nc(N)c2c(N)n1`, the result in experiment [3] was Active. The outcome in experiment [4] was inactive. In addition, the Percent reduction in Cdc42-GTP/total Cdc42 ratio in experiment [5] was less than 25%. For the same compound, in experiment [6], the IC50 (as a rule, the concentration that inhibits the measured activity by half) stood at 46.1 µM.
